We go through 10 molecules from ChEMBL document CHEMBL2046409, “Design and synthesis of active site inhibitors of the human farnesyl pyrophosphate synthase: apoptosis and inhibition of ERK phosphorylation in multiple myeloma cells” (J Med Chem, 2012).

In test [1] the target is T1, Farnesyl pyrophosphate synthase (Homo sapiens, UniProt P14324).
T1 sequence (P14324 whole entry): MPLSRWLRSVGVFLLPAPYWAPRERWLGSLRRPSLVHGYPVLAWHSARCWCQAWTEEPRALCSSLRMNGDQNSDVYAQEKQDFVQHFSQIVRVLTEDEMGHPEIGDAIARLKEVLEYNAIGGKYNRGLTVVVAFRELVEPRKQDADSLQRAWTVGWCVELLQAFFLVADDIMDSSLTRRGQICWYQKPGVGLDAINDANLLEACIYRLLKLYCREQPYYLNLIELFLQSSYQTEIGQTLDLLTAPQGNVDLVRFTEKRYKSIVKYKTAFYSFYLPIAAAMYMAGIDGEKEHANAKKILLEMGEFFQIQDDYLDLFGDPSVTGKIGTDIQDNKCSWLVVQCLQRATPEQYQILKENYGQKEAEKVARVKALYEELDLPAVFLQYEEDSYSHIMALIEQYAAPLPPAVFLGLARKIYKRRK
Nature of the test: Inhibition of human FPPS using […] as substrate incubated for 30 mins prior to substrate addition measured after 20 mins by scintillation counting.

The nature of test [2]: Antiproliferative activity against human JJN-3 after 72 hrs by MTT assay. The class given is functional. Conditions: JJN-3, 72 h. On the technique in general: Tetrazolium assays rely on reduction of a dye to a coloured formazan, in cell work by metabolically active cells.
A short description of test [3]: Antiproliferative activity against human KMS-28PE after 72 hrs by MTT assay. Type of test: functional.
Test [4] addresses T1, Farnesyl pyrophosphate synthase. Nature of the test: Inhibition of human recombinant N-terminal-His6 tagged FPPS expressed in Escherichia coli BL21 using [14C]IPP and GPP as substrate incubated for 10 mins prior to substrate addition measured after 10 mins by scintillation counting.
The target is the same in test [5]. Nature of the test: Inhibition of human recombinant N-terminal-His6 tagged FPPS expressed in Escherichia coli BL21 using [3H]IPP and GPP as substrate measured after 20 mins by liquid scintillation counting.
Test [6] in a line: Antiproliferative activity against human […] after 72 hrs by MTT assay. Type of test: functional. The procedure, abridged: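 Cells seeded at 10,000/well and rested 2 h, then given compound diluted in culture medium as a half-log series spanning 100 nM–333 μM. Incubated 72 h at 37 °C in 5% CO2. MTT read at OD490.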
Test [7] is described as follows: Induction of apoptosis in human KMS-28PE cells assessed as viable cells at 1 uM after 48 hrs by AnnexinV/7AAD staining-based flow cytometric assay (reference value: 93%). The class given is functional. Conditions: read-out: Activity. A general note: In flow cytometry, cells or beads pass a laser one at a time.
A short description of test [8]: Induction of apoptosis in human KMS-28PE cells assessed as viable cells at 100 uM after 48 hrs by AnnexinV/7AAD staining-based flow cytometric assay (reference value: 93%). Conditions: read-out: Activity. The class given is functional.
Test [9] in a line: Induction of apoptosis in human KMS-28PE cells assessed as early apoptotic cells at 1 uM after 48 hrs by AnnexinV/7AAD staining-based flow cytometric assay (reference value: 1.44%). Type of test: functional.
Test [10] in a line: Induction of apoptosis in human KMS-28PE cells assessed as early apoptotic cells at 100 uM after 48 hrs by AnnexinV/7AAD staining-based flow cytometric assay (reference value: 1.44%). The class given is functional.
Test [11] can be described thus: Induction of apoptosis in human KMS-28PE cells assessed as late apoptotic cells at 1 uM after 48 hrs by AnnexinV/7AAD staining-based flow cytometric assay (reference value: 5.18%). Type of test: functional.
A short description of test [12]: Induction of apoptosis in human KMS-28PE cells assessed as late apoptotic cells at 100 uM after 48 hrs by AnnexinV/7AAD staining-based flow cytometric assay (reference value: 5.18%). The class given is functional.
Test [13] is described as follows: Induction of apoptosis in human KMS-28PE cells assessed as necrotic cells at 1 uM after 48 hrs by AnnexinV/7AAD staining-based flow cytometric assay (reference value: 0.36%). Type of test: functional.
A short description of test [14]: Induction of apoptosis in human KMS-28PE cells assessed as necrotic cells at 100 uM after 48 hrs by AnnexinV/7AAD staining-based flow cytometric assay (reference value: 0.36%). Type of test: functional.
Test [15] has as its target T2, Farnesyl pyrophosphate synthase (Homo sapiens) (UniProt P14324).
T2 sequence (whole entry): T1 sequence (P14324 whole entry)
Nature of the test: Inhibition of FPPS in human RPMI8226 cells assessed as inhibition of Ras-mediated ERK phosphorylation at 100 uM up to 20 mins by Western blot analysis. The class given is cell-based. Conditions: RPMI-8226. The method, boiled down: (§1)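 RPMI8226 cells serum-starved overnight, then stimulated with 10% FBS with or without 100 μM inhibitor for 0 (starved only), 10 and 20 min. Washed in ice-cold PBS/BSA and lysed in Triton/deoxycholate buffer with protease inhibitors. ERK and pERK detected by Western blot with HRP secondary antibodies and ECL chemiluminescence.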
(Immunoblotting shows a protein as a band on a membrane.)

The subject of another test is RPMI-8226. In words: Inhibition of ERK protein expression level in human RPMI8226 cells at 100 uM up to 20 mins by Western blot analysis. The class given is functional, cell-based. The procedure, abridged:
as §1

Broadly, the IC50 is the concentration that gives 50% inhibition. A word on the EC50: it is the concentration that produces a half-maximal response. The low end stands for higher potency in that assay, the high end for lower potency in that assay.

SMILES strings stand for the structures. The source made the active and inactive calls. The rule behind the calls is not given here. Some results are limits rather than exact numbers.

The molecule `CCCCCCCCCCOc1ccc[n+](CC(P(=O)([O-])O)P(=O)(O)O)c1` (stereo not drawn) returned an IC50 in [1] of 0.1 µM.
On to `O=P(O)(O)C(O)(Cc1cccnc1)P(=O)(O)O` [RISEDRONIC ACID], for which the EC50 is 10 µM in test [2] and 10.6 µM in test [3].
`CC(C)=CCC/C(C)=C/CC(C/C=C(\C)CCC=C(C)C)(P(=O)(O)O)P(=O)(O)O` [DIGERANYL BISPHOSPHONATE]: the IC50 in test [4] was over 10 µM.
`O=P(O)(O)C(F)(Cc1cncc(-c2ccccc2)c1)P(=O)(O)O`: the IC50 in [4] was found to be 0.115 µM.
`O=P(O)(O)C(F)(Cc1cncc(-c2ccc3[nH]ncc3c2)c1)P(=O)(O)O`: the IC50 in [4] was found to be 0.52 µM.
Consider `O=P(O)(O)C(Nc1cc(-c2ccc(OC3CCCC3)cc2)ccn1)P(=O)(O)O`, for which the results for the IC50 in [4] and in [5] were 0.032 µM and 0.785 µM, respectively. Moreover, the EC50 in [2] is 8.6 µM; in test [6], 3.6 µM; in test [3], 3.2 µM. In addition, the viability at 1 µM in test [7] was found to be 91.8%. Besides, the viability at 100 µM in [8] is 84.8%. Moreover, the Activity in test [9] is given as 1.81%; in test [10] it was 5.64%; in [11], 5.94%; in test [12] it was 9.15%; in test [13], 0.4%; in test [14] it was 0.46%. The inhibition result in test [15] was “Active”. Besides, in the test on RPMI-8226, the inhibition result is “inactive”.
For `Cc1ccc(-c2ccnc(NC(P(=O)(O)O)P(=O)(O)O)c2)cc1`, in [4], the IC50 was determined as 0.035 µM.
Consider `O=P(O)(O)C(Nc1cc(-c2ccc(OC3CCC3)cc2)ccn1)P(=O)(O)O`, for which the IC50 in test [4] worked out at 0.035 µM; in test [5] it was 2.09 µM.
On to `O=P(O)(O)C(Nc1cc(-c2ccc3[nH]ncc3c2)ccn1)P(=O)(O)O`, for which, in test [4], the IC50 was found to be 0.43 µM.
On to `O=P(O)(O)C(O)(Cn1ccnc1)P(=O)(O)O` [ZOLEDRONIC ACID], for which the EC50 in test [2] amounted to 9.4 µM; in test [6], 10.5 µM; in [3], 6.4 µM.
